Results taken from ChEMBL document CHEMBL3407460, “Synthesis of novel thiazole-based 8,9-dihydro-7H-pyrimido[4,5-b][1,4]diazepines as potential antitumor and antifungal agents” (2015).
Converted amounts (≈) assume the structure as drawn. Blank lines part the entries; values can stand above or below the compound they belong to.

How the values were obtained:
Type in all cases: functional
Cryptococcus neoformans [1] = experiment: Antifungal activity against Cryptococcus neoformans ATCC 32264 assessed as growth inhibition at 62.5 ug/ml after 48 hrs by broth microdilution method; details: ATCC 32264, 48 h
Summary of the method: (§1)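 CLSI M27-A3 broth microdilution in RPMI-1640. Compound stocks were made in DMSO (final at most 1%) and tested at final levels of 250 to 0.98. Inoculum was 1–5 × 10^3 CFU/mL, incubated 48 h at 30 °C in a moist, dark chamber. Growth and sterility control wells were included.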

Cryptococcus neoformans [2] = experiment: Antifungal activity against Cryptococcus neoformans ATCC 32264 assessed as growth inhibition at 7.81 ug/ml after 48 hrs by broth microdilution method; details: ATCC 32264, 48 h; summary of the method: as §1
Cryptococcus neoformans [3] = experiment: Antifungal activity against Cryptococcus neoformans ATCC 32264 assessed as growth inhibition at 31.25 ug/ml after 48 hrs by broth microdilution method; details: ATCC 32264, 48 h; summary of the method: as §1
Candida albicans [4] = experiment: Antifungal activity against Candida albicans ATCC 10231 assessed as growth inhibition at 250 ug/ml after 48 hrs by broth microdilution method; details: ATCC 10231, 48 h; summary of the method: as §1
Candida albicans [5] = experiment: Antifungal activity against Candida albicans ATCC 10231 assessed as growth inhibition at 7.81 ug/ml after 48 hrs by broth microdilution method; details: ATCC 10231, 48 h; summary of the method: as §1
Candida albicans [6] = experiment: Antifungal activity against Candida albicans ATCC 10231 assessed as growth inhibition at 3.9 ug/ml after 48 hrs by broth microdilution method; details: ATCC 10231, 48 h; summary of the method: as §1
Cryptococcus neoformans [7] = experiment: Antifungal activity against Cryptococcus neoformans ATCC 32264 assessed as growth inhibition at 15.62 ug/ml after 48 hrs by broth microdilution method; details: ATCC 32264, 48 h; summary of the method: as §1
Cryptococcus neoformans [8] = experiment: Antifungal activity against Cryptococcus neoformans ATCC 32264 assessed as growth inhibition at 250 ug/ml after 48 hrs by broth microdilution method; details: ATCC 32264, 48 h; summary of the method: as §1
Cryptococcus neoformans [9] = experiment: Antifungal activity against Cryptococcus neoformans ATCC 32264 assessed as growth inhibition at 125 ug/ml after 48 hrs by broth microdilution method; details: ATCC 32264, 48 h; summary of the method: as §1
Candida albicans [10] = experiment: Antifungal activity against Candida albicans ATCC 10231 assessed as growth inhibition at 15.62 ug/ml after 48 hrs by broth microdilution method; details: ATCC 10231, 48 h; summary of the method: as §1
Candida albicans [11] = experiment: Antifungal activity against Candida albicans ATCC 10231 assessed as growth inhibition at 125 ug/ml after 48 hrs by broth microdilution method; details: ATCC 10231, 48 h; summary of the method: as §1
Cryptococcus neoformans [12] = experiment: Antifungal activity against Cryptococcus neoformans ATCC 32264 assessed as growth inhibition at 3.9 ug/ml after 48 hrs by broth microdilution method; details: ATCC 32264, 48 h; summary of the method: as §1
Candida albicans [13] = experiment: Antifungal activity against Candida albicans ATCC 10231 assessed as growth inhibition at 62.5 ug/ml after 48 hrs by broth microdilution method; details: ATCC 10231, 48 h; summary of the method: as §1
Candida albicans [14] = experiment: Antifungal activity against Candida albicans ATCC 10231 assessed as growth inhibition at 31.25 ug/ml after 48 hrs by broth microdilution method; details: ATCC 10231, 48 h; summary of the method: as §1
Cryptococcus neoformans [15] = experiment: Antifungal activity against Cryptococcus neoformans IM 983040 clinical isolate after 48 hrs by broth microdilution method; details: IM 983040, 48 h
Summary of the method: (§2)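 Clinical isolates from the Malbrán Institute were grown on Sabouraud-chloramphenicol agar for 48 h at 30 °C, kept on Sabouraud-dextrose agar and subcultured every 15 days. M27-A3 RPMI-1640 microdilution used 1–5 × 10^3 CFU/mL, 48 h at 30 °C, OD405 read, triplicate. Endpoints MIC100, MIC80 and MIC50 were taken from % inhibition dose-response curves.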

Cryptococcus neoformans [16] = experiment: Antifungal activity against Cryptococcus neoformans IM 983036 clinical isolate after 48 hrs by broth microdilution method; details: IM 983036, 48 h; summary of the method: as §2
Cryptococcus neoformans [17] = experiment: Antifungal activity against Cryptococcus neoformans IM 972724 clinical isolate after 48 hrs by broth microdilution method; details: IM 972724, 48 h; summary of the method: as §2
Cryptococcus neoformans [18] = experiment: Antifungal activity against Cryptococcus neoformans IM 052470 clinical isolate after 48 hrs by broth microdilution method; details: IM 052470, 48 h
Summary of the method: (§3)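 Clinical isolates from the Malbrán Institute were grown on Sabouraud-chloramphenicol agar for 48 h at 30 °C, kept on Sabouraud-dextrose agar and subcultured every 15 days. Endpoints MIC100, MIC80 and MIC50 were taken from % inhibition dose-response curves.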

Cryptococcus neoformans [19] = experiment: Antifungal activity against Cryptococcus neoformans IM 031706 clinical isolate after 48 hrs by broth microdilution method; details: IM 031706, 48 h; summary of the method: as §3
Cryptococcus neoformans [20] = experiment: Antifungal activity against Cryptococcus neoformans ATCC 32264 after 48 hrs by broth microdilution method; details: ATCC 32264, 48 h
Cryptococcus neoformans [21] = experiment: Antifungal activity against Cryptococcus neoformans IM 961951 clinical isolate after 48 hrs by broth microdilution method; details: IM 961951, 48 h; summary of the method: as §2
Cryptococcus neoformans [22] = experiment: Antifungal activity against Cryptococcus neoformans IM 031631 clinical isolate after 48 hrs by broth microdilution method; details: IM 031631, 48 h; summary of the method: as §2
Cryptococcus neoformans [23] = experiment: Antifungal activity against Cryptococcus neoformans IM 00319 clinical isolate after 48 hrs by broth microdilution method; details: IM 00319, 48 h; summary of the method: as §3
Cryptococcus neoformans [24] = experiment: Antifungal activity against Cryptococcus neoformans IM 972751 clinical isolate after 48 hrs by broth microdilution method; details: IM 972751, 48 h; summary of the method: as §2
Cryptococcus neoformans [25] = experiment: Antifungal activity against Cryptococcus neoformans IM 042074 clinical isolate after 48 hrs by broth microdilution method; details: IM 042074, 48 h; summary of the method: as §2

SMILES: Nc1nc(N)c2c(n1)NC(c1sc(Cl)nc1Cl)CC(c1ccc3c(c1)OCO3)=N2 (configuration not stated)
inhibition at 62.5 µg/mL (Cryptococcus neoformans [1]): 19.5%
inhibition at 7.81 µg/mL (Cryptococcus neoformans [2]): 3.92%
inhibition at 31.25 µg/mL (Cryptococcus neoformans [3]): 7.07%
inhibition at 250 µg/mL (Candida albicans [4]): 56.8%
inhibition at 7.81 µg/mL (Candida albicans [5]): 0%
inhibition at 3.9 µg/mL (Candida albicans [6]): 0%
inhibition at 15.62 µg/mL (Cryptococcus neoformans [7]): 5.35%
inhibition at 250 µg/mL (Cryptococcus neoformans [8]): 58.5%
inhibition at 125 µg/mL (Cryptococcus neoformans [9]): 36.9%
inhibition at 15.62 µg/mL (Candida albicans [10]): 0%
inhibition at 125 µg/mL (Candida albicans [11]): 48.1%
inhibition at 3.9 µg/mL (Cryptococcus neoformans [12]): 0%
inhibition at 62.5 µg/mL (Candida albicans [13]): 41.6%
inhibition at 31.25 µg/mL (Candida albicans [14]): 24.3%

MIC50 (Cryptococcus neoformans [15]): 7.8 µg/mL (≈ 19.2 µM)
MIC80 (Cryptococcus neoformans [15]): 31.2 µg/mL (≈ 76.8 µM)
MIC (Cryptococcus neoformans [15]; read-out: MIC100): 31.2 µg/mL (≈ 76.8 µM)
MIC50 (Cryptococcus neoformans [16]): 15.6 µg/mL (≈ 38.4 µM)
MIC80 (Cryptococcus neoformans [16]): 31.2 µg/mL (≈ 76.8 µM)
MIC (Cryptococcus neoformans [16]; read-out: MIC100): 31.2 µg/mL (≈ 76.8 µM)
MIC50 (Cryptococcus neoformans [17]): 15.6 µg/mL (≈ 38.4 µM)
MIC80 (Cryptococcus neoformans [17]): 31.2 µg/mL (≈ 76.8 µM)
MIC (Cryptococcus neoformans [17]; read-out: MIC100): 31.2 µg/mL (≈ 76.8 µM)
MIC50 (Cryptococcus neoformans [18]): 7.8 µg/mL (≈ 19.2 µM)
MIC80 (Cryptococcus neoformans [18]): 31.2 µg/mL (≈ 76.8 µM)
MIC (Cryptococcus neoformans [18]; read-out: MIC100): 62.5 µg/mL (≈ 154 µM)
MIC50 (Cryptococcus neoformans [19]): 31.2 µg/mL (≈ 76.8 µM)
MIC80 (Cryptococcus neoformans [19]): 31.2 µg/mL (≈ 76.8 µM)
MIC (Cryptococcus neoformans [19]; read-out: MIC100): 62.5 µg/mL (≈ 154 µM)
MIC50 (Cryptococcus neoformans [20]): 15.6 µg/mL (≈ 38.4 µM)
MIC80 (Cryptococcus neoformans [20]): 31.2 µg/mL (≈ 76.8 µM)
MIC (Cryptococcus neoformans [20]; read-out: MIC100): 31.2 µg/mL (≈ 76.8 µM)
MIC50 (Cryptococcus neoformans [21]): 15.6 µg/mL (≈ 38.4 µM)
MIC80 (Cryptococcus neoformans [21]): 31.2 µg/mL (≈ 76.8 µM)
MIC (Cryptococcus neoformans [21]; read-out: MIC100): 31.2 µg/mL (≈ 76.8 µM)
MIC50 (Cryptococcus neoformans [22]): 31.2 µg/mL (≈ 76.8 µM)
MIC80 (Cryptococcus neoformans [22]): 31.2 µg/mL (≈ 76.8 µM)
MIC (Cryptococcus neoformans [22]; read-out: MIC100): 62.5 µg/mL (≈ 154 µM)
MIC50 (Cryptococcus neoformans [23]): 31.2 µg/mL (≈ 76.8 µM)
MIC80 (Cryptococcus neoformans [23]): 31.2 µg/mL (≈ 76.8 µM)
MIC (Cryptococcus neoformans [23]; read-out: MIC100): 62.5 µg/mL (≈ 154 µM)
MIC50 (Cryptococcus neoformans [24]): 31.2 µg/mL (≈ 76.8 µM)
MIC80 (Cryptococcus neoformans [24]): 31.2 µg/mL (≈ 76.8 µM)
MIC (Cryptococcus neoformans [24]; read-out: MIC100): 62.5 µg/mL (≈ 154 µM)
MIC50 (Cryptococcus neoformans [25]): 15.6 µg/mL (≈ 38.4 µM)
MIC80 (Cryptococcus neoformans [25]): 31.2 µg/mL (≈ 76.8 µM)
MIC (Cryptococcus neoformans [25]; read-out: MIC100): 31.2 µg/mL (≈ 76.8 µM)
SMILES: Nc1nc(N)c2c(n1)NC(c1sc(Cl)nc1Cl)CC(c1ccccc1)=N2 (configuration not stated)
inhibition at 62.5 µg/mL (Cryptococcus neoformans [1]): 21.8%
inhibition at 7.81 µg/mL (Cryptococcus neoformans [2]): 0%
MFC (Cryptococcus neoformans [15]): 62.5 µg/mL (≈ 154 µM)
inhibition at 31.25 µg/mL (Cryptococcus neoformans [3]): 7%
MFC (Cryptococcus neoformans [16]): 31.2 µg/mL (≈ 76.8 µM)
inhibition at 250 µg/mL (Candida albicans [4]): 100%
MFC (Cryptococcus neoformans [17]): 31.2 µg/mL (≈ 76.8 µM)
inhibition at 7.81 µg/mL (Candida albicans [5]): 21.5%
inhibition at 3.9 µg/mL (Candida albicans [6]): 4.92%
inhibition at 15.62 µg/mL (Cryptococcus neoformans [7]): 2.53%
inhibition at 250 µg/mL (Cryptococcus neoformans [8]): 100%
inhibition at 125 µg/mL (Cryptococcus neoformans [9]): 74.3%
MFC (Cryptococcus neoformans [18]): 62.5 µg/mL (≈ 154 µM)
MFC (Cryptococcus neoformans [19]): 62.5 µg/mL (≈ 154 µM)
MFC (Cryptococcus neoformans [20]): 31.2 µg/mL (≈ 76.8 µM)
inhibition at 15.62 µg/mL (Candida albicans [10]): 62%
inhibition at 125 µg/mL (Candida albicans [11]): 100%
inhibition at 3.9 µg/mL (Cryptococcus neoformans [12]): 0%
MFC (Cryptococcus neoformans [21]): 31.2 µg/mL (≈ 76.8 µM)
inhibition at 62.5 µg/mL (Candida albicans [13]): 100%
MFC (Cryptococcus neoformans [22]): 62.5 µg/mL (≈ 154 µM)
MFC (Cryptococcus neoformans [23]): 62.5 µg/mL (≈ 154 µM)
MFC (Cryptococcus neoformans [24]): 62.5 µg/mL (≈ 154 µM)
inhibition at 31.25 µg/mL (Candida albicans [14]): 100%
MFC (Cryptococcus neoformans [25]): 62.5 µg/mL (≈ 154 µM)
